Source: ChEMBL document CHEMBL2434960 (Eur J Med Chem, 2013)

The molecules below were run against Replicase polyprotein 1a (Severe acute respiratory syndrome-related coronavirus, UniProt P0C6U8) (assay: Inhibition of SARS coronavirus 3CL-protease by fluorescence assay).
Procedure, shortened: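 Protease inhibition was measured by a fluorometric assay. Substrate concentration was held constant while inhibitor concentration was varied, and the kinetic parameters gave Ki values.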

Compared with `CC(C)C[C@H](NC(=O)c1nc2ccccc2s1)C(=O)N[C@@H](C[C@@H]1CCNC1=O)C(=O)c1nc2ccccc2s1`, `CC(C)C[C@H](NC(=O)c1cc2ccccc2o1)C(=O)N[C@@H](C[C@@H]1CCNC1=O)C(=O)c1nc2ccccc2s1` is 18-fold higher in Ki: 800 nM for the first, 14000 nM for the second.

Going from `CC(C)C[C@H](NC(=O)C1Cc2ccccc2N1)C(=O)N[C@@H](C[C@@H]1CCNC1=O)C(=O)c1nc2ccccc2s1` (stereo partly specified) to `CC(C)C[C@H](NC(=O)C1CCC(=O)N1)C(=O)N[C@@H](C[C@@H]1CCNC1=O)C(=O)c1nc2ccccc2s1` (mixture of isomers), the Ki rises from 120 nM to 2700 nM (22-fold). The first binds more tightly here.

Going from `CC(C)C[C@H](NC(=O)c1c[nH]c2ccccc12)C(=O)N[C@@H](C[C@@H]1CCNC1=O)C(=O)c1nc2ccccc2s1` to `CC(C)C[C@H](NC(=O)c1ccc[nH]1)C(=O)N[C@@H](C[C@@H]1CCNC1=O)C(=O)c1nc2ccccc2s1`, the Ki rises from 680 nM to 1700 nM (2.5-fold).

Compared with `CC(C)C[C@H](NC(=O)c1cc2cc(O)ccc2[nH]1)C(=O)N[C@@H](C[C@@H]1CCNC1=O)C(=O)c1nc2ccccc2s1`, `COc1ccc2cc(C(=O)N[C@@H](CC(C)C)C(=O)N[C@@H](C[C@@H]3CCNC3=O)C(=O)c3nc4ccccc4s3)[nH]c2c1` is 2.1-fold higher in Ki: 160 nM for the first, 330 nM for the second. The first binds more tightly here.

Compared with `CC(C)C[C@H](NC(=O)c1cc2c(OC(C)C)cccc2[nH]1)C(=O)N[C@@H](C[C@@H]1CCNC1=O)C(=O)c1nc2ccccc2s1`, `COc1ccc2[nH]c(C(=O)N[C@@H](CC(C)C)C(=O)N[C@@H](C[C@@H]3CCNC3=O)C(=O)c3nc4ccccc4s3)c(C)c2c1` is 140-fold higher in Ki: 48 nM for the first, 6700 nM for the second.

Work on `CCc1c(C(=O)N[C@@H](CC(C)C)C(=O)N[C@@H](C[C@@H]2CCNC2=O)C(=O)c2nc3ccccc3s2)[nH]c2ccc(OC)cc12` yielded a Ki of 7500 nM.
